Marks after values point to notes of the source that are not given here.
How the values were obtained:
P-glycoprotein (P-gp) = conditions: in vitro studies; cited from earlier work
TNFα = conditions: in vitro; cited from earlier work
[1] = MAD study: plasma and urine pharmacokinetics; format: in vivo, human
Summary of the method: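 Healthy males got oral doses for 14 days: 100 mg once daily fasted, or 100, 200 or 300 mg twice daily fed. Plasma was drawn pre-dose and […] on Day 1, pre-dose and at 3 h on Days 4, 7 and 12, and up to 120 h after the final Day 14 morning dose. Urine was collected over 24 h at steady state. LC–MS/MS, LLOQ 2 ng/mL; non-compartmental analysis.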

[2] = MAD 24-hour urine Day 13, 100 mg BID fed
[3] = MAD 24-hour urine Day 13, 100 mg QD fasted
[4] = MAD 24-hour urine Day 13, 200 mg BID fed
[5] = MAD 24-hour urine Day 13, 300 mg BID fed
[6] = MAD Day 1 first dose, 100 mg BID fed
[7] = MAD Day 1 first dose, 100 mg QD fasted
[8] = MAD Day 1 first dose, 100 mg QD fasted, calculated by extrapolation
[9] = MAD Day 1 first dose, 200 mg BID fed
[10] = MAD Day 1 first dose, 300 mg BID fed
[11] = MAD Day 14, 100 mg BID fed, n = 6

Compound: CN1C(=O)c2cccc(OC(F)F)c2[C@H]2C[C@@H]1c1nc3ccc(-c4cnc(C5(N)CCC5)nc4)cc3n12 [Balinatunfib]
- active transport by P-glycoprotein (P-gp) (P-glycoprotein (P-gp)): substrate
- concentration leading to 90% occupancy of TNFα [OCC90] (TNFα): 16 nM
- time to steady state (90% CI) ([1]; BID dosing, fed): 5.45 (5.36–5.92) days
- Fe0-24 (fraction of dose excreted unchanged in urine), mean ± SD [1, 2]: 9.41 ± 4.66%
- Fe0-24, geometric mean [1, 2]: (8.18) [50] %
- Fe0-24 (fraction of dose excreted unchanged in urine), mean ± SD [1, 3]: 9.07 ± 1.85%
- Fe0-24, geometric mean [1, 3]: (8.91) [20] %
- Fe0-24 (fraction of dose excreted unchanged in urine), mean ± SD [1, 4]: 11.9 ± 3.54%
- Fe0-24, geometric mean [1, 4]: (11.4) [30] %
- Fe0-24 (fraction of dose excreted unchanged in urine), mean ± SD [1, 5]: 15.6 ± 4.40%
- Fe0-24, geometric mean [1, 5]: (15.0) [28] %
- AUC0-12, geometric mean [1, 6]: (324) [53] ng·h/mL
- AUC0-12, mean ± SD [1, 6]: 364 ± 194 ng·h/mL
- C av, geometric mean [1, 6]: (27.0) [53] ng/mL
- C av, mean ± SD [1, 6]: 30.4 ± 16.2 ng/mL
- C max, geometric mean [1, 6]: (38.1) [50] ng/mL
- C max, mean ± SD [1, 6]: 42.6 ± 21.2 ng/mL
- t max, median (min, max) [1, 6]: 6.00 (2.00, 8.00) h
- AUC0-12, geometric mean [1, 7]: (527) [35] ng·h/mL
- AUC0-12, mean ± SD [1, 7]: 559 ± 194 ng·h/mL
- C av, geometric mean [1, 7]: (28.1) [32] ng/mL
- C av, mean ± SD [1, 7]: 29.5 ± 9.33 ng/mL
- C max, geometric mean [1, 7]: (83.1) [38] ng/mL
- C max, mean ± SD [1, 7]: 88.6 ± 34.0 ng/mL
- t max, median (min, max) [1, 7]: 3.00 (3.00, 3.00) h
- AUC0-24, geometric mean [1, 8]: 674 ng·h/mL
- AUC0-24, mean ± SD [1, 8]: 708 ± 224 ng·h/mL
- AUC0-12, geometric mean [1, 9]: (1,080) [31] ng·h/mL
- AUC0-12, mean ± SD [1, 9]: 1,130 ± 354 ng·h/mL
- C av, geometric mean [1, 9]: (90.3) [31] ng/mL
- C av, mean ± SD [1, 9]: 94.5 ± 29.5 ng/mL
- C max, geometric mean [1, 9]: (132) [32] ng/mL
- C max, mean ± SD [1, 9]: 139 ± 43.9 ng/mL
- t max, median (min, max) [1, 9]: 5.00 (2.00, 6.00) h
- AUC0-12, geometric mean [1, 10]: (2,180) [32] ng·h/mL
- AUC0-12, mean ± SD [1, 10]: 2,280 ± 725 ng·h/mL
- C av, geometric mean [1, 10]: (182) [32] ng/mL
- C av, mean ± SD [1, 10]: 190 ± 60.4 ng/mL
- C max, geometric mean [1, 10]: (268) [31] ng/mL
- C max, mean ± SD [1, 10]: 278 ± 85.4 ng/mL
- t max, median (min, max) [1, 10]: 4.00 (3.00, 6.00) h
- AUC0-tau, geometric mean ([1]; MAD Day 14, 100 mg BID fed): (1,690) [48] ng·h/mL
- AUC0-tau, mean ± SD ([1]; MAD Day 14, 100 mg BID fed): 1,860 ± 892 ng·h/mL
- C av, geometric mean ([1]; MAD Day 14, 100 mg BID fed): (141) [48] ng/mL
- C av, mean ± SD ([1]; MAD Day 14, 100 mg BID fed): 155 ± 74.4 ng/mL
- C max, geometric mean ([1]; MAD Day 14, 100 mg BID fed): (173) [46] ng/mL
- C max, mean ± SD ([1]; MAD Day 14, 100 mg BID fed): 189 ± 86.3 ng/mL
- C trough, geometric mean ([1]; MAD Day 14, 100 mg BID fed): (122) [52] ng/mL
- C trough, mean ± SD ([1]; MAD Day 14, 100 mg BID fed): 136 ± 70.8 ng/mL
- CLss/F, geometric mean ([1]; MAD Day 14, 100 mg BID fed): (59.1) [44] L/h
- CLss/F, mean ± SD ([1]; MAD Day 14, 100 mg BID fed): 64.6 ± 28.2 L/h
- FLrel (relative fluctuation), geometric mean ([1]; MAD Day 14, 100 mg BID fed): (46.1) [20] %
- R ac (accumulation ratio), mean ± SD ([1]; MAD Day 14, 100 mg BID fed): 5.46 ± 0.951
- R ac Cmax (accumulation ratio based on C max), mean ± SD ([1]; MAD Day 14, 100 mg BID fed): 4.77 ± 0.730
- R ac, geometric mean ([1]; MAD Day 14, 100 mg BID fed): (5.38) [17]
- V z/F, geometric mean ([1]; MAD Day 14, 100 mg BID fed): (2,250) [51] L
- t max, median (min, max) ([1]; MAD Day 14, 100 mg BID fed): 3.00 (1.00, 4.00) h
- t 1/2z, geometric mean [1, 11]: (23.6) [13] h
- t 1/2z, mean ± SD [1, 11]: 23.8 ± 3.18 ^g h
- AUC0-tau, geometric mean ([1]; MAD Day 14, 100 mg QD fasted): (1,680) [27] ng·h/mL
- AUC0-tau, mean ± SD ([1]; MAD Day 14, 100 mg QD fasted): 1,750 ± 471 ng·h/mL
- C av, geometric mean ([1]; MAD Day 14, 100 mg QD fasted): (70.0) [27] ng/mL
- C av, mean ± SD ([1]; MAD Day 14, 100 mg QD fasted): 72.9 ± 19.6 ng/mL

Source: publication PMC12166256 (Clinical Pharmacology and Therapeutics, 2025)
